Reference: ChEMBL document CHEMBL1153852, “Steroidal lactones as inhibitors of 17beta-hydroxysteroid dehydrogenase type 5: chemical synthesis, enzyme inhibitory activity, and assessment of estrogenic and androgenic activities” (Eur J Med Chem, 2009)
Calls of active or inactive are those of the source. The calls are words filed in the database; no cut-off is given here.

Legend:
[1] = molecular target: T1, Aldo-keto reductase family 1 member C3 (Homo sapiens) (UniProt P42330); test: Inhibition of human 17beta-HSD5 expressed in HEK293 cells assessed as enzyme-mediated transformation of [14C]-4-androstene-3,17-dione in to [14C]-testosterone at 0.3 uM after 18 hrs; assay type: cell-based
T1 sequence (whole entry): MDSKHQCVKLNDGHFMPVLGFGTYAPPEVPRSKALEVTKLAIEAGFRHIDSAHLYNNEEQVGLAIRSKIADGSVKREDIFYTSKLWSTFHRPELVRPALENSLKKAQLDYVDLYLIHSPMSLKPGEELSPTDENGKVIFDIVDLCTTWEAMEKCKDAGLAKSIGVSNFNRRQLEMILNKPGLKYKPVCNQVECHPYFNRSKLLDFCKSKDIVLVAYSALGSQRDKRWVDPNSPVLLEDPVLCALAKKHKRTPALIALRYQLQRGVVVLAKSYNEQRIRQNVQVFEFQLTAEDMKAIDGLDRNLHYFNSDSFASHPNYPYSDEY
How it was run: (§1)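 Intact HEK-293 cells stably over-expressing human 17β-HSD5, in freshly changed culture medium. [14C]-4-androstene-3,17-dione is added at 100 nM with inhibitor from an ethanolic solution; controls get ethanol only. After 18 h the conversion to [14C]-T is measured.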

[2] = molecular target: T1, Aldo-keto reductase family 1 member C3 (Homo sapiens); test: Inhibition of human 17beta-HSD5 expressed in HEK293 cells assessed as enzyme-mediated transformation of [14C]-4-androstene-3,17-dione in to [14C]-testosterone at 3 uM after 18 hrs; assay type: cell-based; how it was run: as §1
[3] = molecular target: T2, Aldo-keto reductase family 1 member C3 (Homo sapiens, UniProt P42330); test: Inhibition of human 17beta-HSD5 expressed in HEK293 cells assessed as enzyme-mediated transformation of [14C]-4-androstene-3,17-dione in to [14C]-testosterone after 18 hrs; assay type: cell-based
T2 sequence (P42330 whole entry): T1 sequence (whole entry)
How it was run: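 Intact HEK-293 cells stably over-expressing human 17β-HSD5, in fresh culture medium. [14C]-4-androstene-3,17-dione 0.1 μM with inhibitor added in ethanol (ethanol alone as control), 18 h.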

ZR-75-1 [4] = test: Estrogenic activity in human ZR-75-1 cells expressing estrogen receptor assessed as estrogen-induced cell proliferation at 1 uM after 9 days relative to estrogen; assay type: functional
How it was run: (§2)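 ZR-75-1 cells are resuspended in phenol red-free RPMI 1640 with 5% dextran-charcoal-treated FBS and seeded at 10,000 cells/well. After 3 days of adhesion, lactones from ethanol stocks are added alone or with E2 (0.1 nM). Cells grow 9 days at 37 °C in 5% CO2, with medium changed every 2–3 days. DNA is measured by DABA fluorescence; E2-induced growth is set to 100%.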

ZR-75-1 [5] = test: Antiestrogenic activity in human ZR-75-1 cells expressing estrogen receptor assessed as inhibition of estrogen-induced cell proliferation at 0.03 uM after 9 days relative to estrogen; assay type: functional, cell-based; how it was run: as §2
ZR-75-1 [6] = test: Antiestrogenic activity in human ZR-75-1 cells expressing estrogen receptor assessed as inhibition of estrogen-induced cell proliferation at 1 uM after 9 days relative to estrogen; assay type: functional, cell-based; how it was run: as §2
Mus musculus [7] = species: Mus musculus; test: Androgenic activity in mouse SC115 cells expressing androgen receptor assessed as DHT-induced cell proliferation at 0.1 uM after 10 days relative to DHT; assay type: functional, cell-based
How it was run: (§3)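 SC115 Shionogi clone selected for DHT sensitivity, in MEM with 2% dextran-charcoal-treated FCS, seeded at 20,000 cells/well. After 24 h the medium is renewed and lactones added at 0.1 and 1, without DHT. Final ethanol is 0.01%. Cells are grown 10 days at 37 °C in 5% CO2, with medium changed every 3–4 days. DNA is measured by DABA fluorescence; DHT-stimulated growth is set to 100%.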

Mus musculus [8] = species: Mus musculus; test: Androgenic activity in mouse SC115 cells expressing androgen receptor assessed as DHT-induced cell proliferation at 1 uM after 10 days relative to DHT; assay type: functional, cell-based; how it was run: as §3
[9] = molecular target: T3, Estrogen receptor (Rattus norvegicus) (UniProt P06211); test: Binding affinity to rat uterus estrogen receptor at 10 uM
T3 sequence (whole entry): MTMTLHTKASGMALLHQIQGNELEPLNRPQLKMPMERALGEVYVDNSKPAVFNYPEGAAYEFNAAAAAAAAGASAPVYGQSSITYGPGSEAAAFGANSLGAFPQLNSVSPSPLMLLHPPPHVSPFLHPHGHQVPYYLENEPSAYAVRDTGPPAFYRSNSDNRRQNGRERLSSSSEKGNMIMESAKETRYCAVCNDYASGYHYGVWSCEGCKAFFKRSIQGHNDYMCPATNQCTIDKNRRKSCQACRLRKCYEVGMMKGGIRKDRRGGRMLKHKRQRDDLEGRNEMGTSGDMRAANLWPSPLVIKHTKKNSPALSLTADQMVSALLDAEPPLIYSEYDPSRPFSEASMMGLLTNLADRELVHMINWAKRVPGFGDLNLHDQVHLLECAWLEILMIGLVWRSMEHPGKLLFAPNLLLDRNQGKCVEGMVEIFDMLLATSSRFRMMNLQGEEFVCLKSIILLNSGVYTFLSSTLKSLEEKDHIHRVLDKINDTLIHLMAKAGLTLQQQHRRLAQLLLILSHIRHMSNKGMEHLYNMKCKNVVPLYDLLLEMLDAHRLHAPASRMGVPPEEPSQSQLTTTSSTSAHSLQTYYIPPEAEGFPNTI

[10] = molecular target: T4, 17-beta-hydroxysteroid dehydrogenase type 3 (Homo sapiens) (UniProt P37058); test: Inhibition of human 17beta-HSD3 expressed in HEK293 cells assessed as enzyme-mediated transformation of [14C]-4-androstene-3,17-dione in to [14C]-testosterone at 1 uM; assay type: cell-based
T4 sequence (whole entry): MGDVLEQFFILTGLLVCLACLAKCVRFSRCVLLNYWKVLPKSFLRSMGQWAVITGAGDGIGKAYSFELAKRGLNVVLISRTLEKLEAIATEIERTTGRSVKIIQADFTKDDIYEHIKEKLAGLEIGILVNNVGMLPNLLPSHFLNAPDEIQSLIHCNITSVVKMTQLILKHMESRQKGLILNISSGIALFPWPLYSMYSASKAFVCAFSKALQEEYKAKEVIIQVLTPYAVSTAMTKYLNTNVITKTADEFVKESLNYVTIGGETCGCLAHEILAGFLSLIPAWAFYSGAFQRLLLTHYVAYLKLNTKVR

Structure (SMILES)	inhibition [1] [%]	inhibition [2] [%]	IC50 [3] [nM]	Activity (ZR-75-1 [4]) [%]	Activity (ZR-75-1 [5])	Activity (ZR-75-1 [6])	Activity (Mus musculus [7])	Activity (Mus musculus [8])	Activity [9] [%]	inhibition [10] [%]
CC1(C)CC[C@@]2(CC[C@H]3[C@@H]4CCc5cc(O)ccc5[C@H]4CC[C@@]32C)OC1=O	86	94	28	30	inactive	Active	inactive	inactive	80	–
CC1(C)CC[C@@]2(CC[C@H]3[C@@H]4CCc5ccccc5[C@H]4CC[C@@]32C)OC1=O	94	95	2.9	50	inactive	inactive	inactive	inactive	–	64
